Assay results as given in ChEMBL document CHEMBL1131621, “Synthesis and activity of dipeptides, linked to targeting ligands, as specific NK cell enhancers” (1998).
Where a SMILES comes first, the peptide text is derived from it. [ ]: non-standard residue; d: D form.

Key:
[1] = In vitro Natural Killer cell activity (Activation of murine splenocyte NK cells by its ability to lyze YAC-1 target cells in chromium release assay) relative to interleukin 2 at 10E-4 to 10E-12 M conc.; format: functional, Mus musculus
Summary of the method: (§1)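 Spleens from female C57BL/6 (H-2b) mice, 6–8 weeks old, homogenized in RPMI 1640 with 10% FCS and 2 mM L-glutamine. Mononuclear cells isolated on a Lympholyte M gradient (800g, 20 min), washed in PBS, viability checked by trypan blue. 5×10^5 splenocytes with compound incubated 4 h with 5×10^3 51Cr-labelled YAC-1 cells; % specific lysis from released chromium. Compounds tested at 10^-4–10^-12 M. Peak activity scored relative to IL 2 (100%) in 20% bands. Actives run 2–5 times, inactives once.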

[2] = In vitro Natural Killer cell activity (Activation of murine splenocyte NK cells by its ability to lyze YAC-1 target cells in chromium release assay) relative to interleukin 2; Range 0-20%; format: functional, Mus musculus; summary of the method: as §1
[3] = In vitro Natural Killer cell activity (Activation of murine splenocyte NK cells by its ability to lyze YAC-1 target cells in chromium release assay) relative to interleukin 2 at 10E-8 to 10E-12 M conc; Range 41-60%; format: functional, Mus musculus; summary of the method: as §1
[4] = In vitro Natural Killer cell activity (Activation of murine splenocyte NK cells by its ability to lyze YAC-1 target cells in chromium release assay) relative to interleukin 2 at 10E-4 to 10E-12 M conc; Range 41-60%; format: functional, Mus musculus; summary of the method: as §1
[5] = In vitro Natural Killer cell activity (Activation of murine splenocyte NK cells by its ability to lyze YAC-1 target cells in chromium release assay) relative to interleukin 2 at 10E-4 to 10E-12 M conc; Range 21-40%; format: functional, Mus musculus; summary of the method: as §1
[6] = In vitro Natural Killer cell activity (Activation of murine splenocyte NK cells by its ability to lyze YAC-1 target cells in chromium release assay) relative to interleukin 2 at 10E-4 to 10E-12 M conc; Range 81-100%; format: functional, Mus musculus; summary of the method: as §1
Mus musculus [7] = species on record: Mus musculus; assay: Peak or the range of peak activity relative to positive IL 2 control; Range 10e-12-10e-5; format: functional; summary of the method: as §1
[8] = In vitro Natural Killer cell activity (Activation of murine splenocyte NK cells by its ability to lyze YAC-1 target cells in chromium release assay) relative to interleukin 2 at 10E-4 to 10E-12 M conc; Range 61-80%; format: functional, Mus musculus; summary of the method: as §1
Mus musculus [9] = species on record: Mus musculus; assay: Peak or the range of peak activity relative to positive IL 2 control; Range 10e-12-10e-4; format: functional; summary of the method: as §1

With C[C@@H](N)C(=O)N[C@@H](CCC(N)=O)C(=O)NCCCCCC(=O)O the Stimulation [1] was 0%.

For CC1OC(OCCCCCCNC(=O)[C@H](CCCN)NC(=O)[C@@H](C)N)C(O)C(O)C1O (some centres undefined), the Stimulation [1] was 0%.

For CC(=O)OCCCCCCNC(=O)[C@@H](CCC(N)=O)NC(=O)[C@H](C)N, the Stimulation [2] was 0%.

In the case of C[C@H](N)C(=O)N[C@H](CCC(N)=O)C(=O)NCCCCCCO, the Stimulation [3] is reported as 41%.

C[C@H](N)C(=O)N[C@@H](CCC(N)=O)C(=O)NCCCCCCO gave a Stimulation [4] of 41%.

Work on CC1OC(OCCCCCCNC(=O)[C@H](CC(N)=O)NC(=O)[C@@H](C)N)C(O)C(O)C1O (some centres undefined) yielded a Stimulation [1] of 0%.

Work on CC1OC(OCCCCCCNC(=O)[C@@H]2CCCN2C(=O)[C@H](C)N)C(O)C(O)C1O (some centres undefined) yielded a Stimulation [1] of 0%.

With C[C@@H](N)C(=O)N[C@H]1CCC(=O)NC1=O the Stimulation [1] was 0%.

For C[C@@H](N)C(=O)N[C@@H](CCC(N)=O)C(=O)O (H-[dA]-Gln-OH), the Stimulation [2] was 0%.

Work on CC1OC(OCCc2ccc(NC(=O)[C@H](CCC(N)=O)NC(=O)[C@@H](C)N)cc2)C(O)C(O)C1O (some centres undefined) yielded a Stimulation [1] of 0%.

CC1OC(OCCCCCCNC(=O)[C@H](CCCCNC(=O)[C@H](CCC(N)=O)NC(=O)[C@@H](C)N)NC(=O)[C@H](CCC(N)=O)NC(=O)[C@@H](C)N)C(O)C(O)C1O (some centres undefined) showed a Stimulation [5] of 21%.

For C[C@@H](N)C(=O)N[C@@H](CCC(N)=O)C(=O)NCCCCCCO[C@H]1O[C@H](CO)[C@H](O)[C@@H](O)[C@H]1O, the Stimulation [6] was 0%.

For C=CCn1c(=O)n([C@@H]2O[C@H](CO)[C@@H](O)[C@H]2O)c2nc(N)[nH]c(=O)c21 [LOXORIBINE], the Stimulation [1] was 0%.

Work on NC(=O)CC[C@H](N)C(=O)NCCCCCCO yielded a Stimulation [2] of 0%.

With CC1OC(OCCCCCCNC(=O)[C@H](CCC(N)=O)NC(=O)[C@H](C)N)C(O)C(O)C1O (some centres undefined) the Concentration (Mus musculus [7]) was 10 pM, the Stimulation [8] was 61% and the Concentration (Mus musculus [9]) was 10 pM.

In the case of CC1OC(OCCCCCCNC(=O)[C@H](CCC(N)=O)NC(=O)[C@H](N)C(C)C)C(O)C(O)C1O (some centres undefined), the Concentration (Mus musculus [9]) is reported as 10 pM and the Stimulation [4] is reported as 41%.

Compound C[C@H](N)C(=O)N1CCC[C@H]1C(=O)NCCCCCCO has a Stimulation [2] of 0%.

For CC1OC(OCCCCCCNC(=O)[C@@H](CCC(N)=O)NC(=O)[C@H](C)N)C(O)C(O)C1O (some centres undefined), the Stimulation [1] was 0%.

With CC1OC(OCCCCCCNC(=O)[C@H](CCC(=O)O)NC(=O)[C@@H](C)N)C(O)C(O)C1O (some centres undefined) the Concentration (Mus musculus [9]) was 10 pM and the Stimulation [4] was 41%.

Compound CN[C@H](C(=O)NCCCCCCOC1OC(C)C(O)C(O)C1O)c1ccc(C(=O)O)[nH]1 (some centres undefined) has a Stimulation [1] of 0%.
